Data from paper PMC10155261 (European journal of medicinal chemistry, 2022).
Read-outs that look alike come from different tables or passages of the source.

Legend:
[1] = test system: CFA-induced nociceptive hypersensitivity in rats; test: CFA-induced inflammatory pain model, von Frey mechanical nociception; assay type: in vivo, Sprague-Dawley rats; conditions: i.p.; for duration of effect in CFA model: 65 and 66 at 17.8 mg/kg, 2 at 32 mg/kg
[2] = test system: LPA5; conditions: cAMP assay ref 31; cited from earlier work
[3] = test system: CCI-induced mechanical allodynia in rats; test: Chronic constriction injury; assay type: in vivo, Sprague-Dawley rats; conditions: i.p.
[4] = test system: LPA5; conditions: SAR study of Kawamoto et al. ref 32; cited from earlier work
[5] = target: T1, hLPA5 (Homo sapiens, UniProt Q9H1C0); test: LPA5 calcium mobilization assay; assay type: cell-based; conditions: for fold less potent than 2: in both calcium mobilization and cAMP assays
T1 sequence (Q9H1C0 whole entry): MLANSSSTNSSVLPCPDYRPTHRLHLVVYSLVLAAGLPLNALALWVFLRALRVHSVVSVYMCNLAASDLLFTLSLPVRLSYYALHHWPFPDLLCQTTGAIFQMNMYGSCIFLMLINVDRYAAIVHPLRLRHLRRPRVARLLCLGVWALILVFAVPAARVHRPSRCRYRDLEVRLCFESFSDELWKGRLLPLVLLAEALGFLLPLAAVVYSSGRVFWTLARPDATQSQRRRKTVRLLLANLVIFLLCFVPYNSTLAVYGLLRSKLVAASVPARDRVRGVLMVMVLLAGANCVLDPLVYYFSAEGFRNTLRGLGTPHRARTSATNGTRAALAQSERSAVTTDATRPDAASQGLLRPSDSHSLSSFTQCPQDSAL
Summary of the method: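 RH7777-hLPA5 cells were plated on poly-D-lysine at 20,000 cells/well in 0.2% FBS medium for 18–20 h at 37 °C. They were loaded 45 min with Calcium 5 dye in HBSS, 20 mM HEPES and 2.5 mM probenecid, pH 7.4. Eight test-compound concentrations were pre-incubated for 15 min at 37 °C, then hexadecyl LPA 16:0 EC80 (30 nM) was added at 10 s. Fluorescence (485/525 nm) was read every 1 s for 90 s. IC50 came from a three-parameter logistic fit of RFU. Duplicate determinations; two or at least three independent experiments.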

[6] = target: T1, hLPA5; test: LPA5 TR-FRET Lance Ultra cAMP assay; assay type: cell-based; conditions: for fold less potent than 2: cAMP assay
[7] = test system: LPA1–LPA4 receptors; test: LPA1–LPA3 calcium mobilization; assay type: cell-based; conditions: 10 μM in Ca2+ for LPA1–LPA3 and cAMP for LPA4
Summary of the method: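 Selectivity was tested with test compound at 10 μM. LPA1–LPA3 calcium mobilization was run externally in CHO cells over-expressing each receptor, under the provider's protocols. LPA4 was a TR-FRET cAMP assay in LPA4-overexpressing CHO cells, following the LPA5 cAMP method but against 250 nM hexadecyl LPA 16:0 (EC80).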

[8] = test system: >50 GPCRs (NIMH Psychoactive Drug Screening Program panel); test: NIMH PDSP radioligand binding panel; conditions: < 50% inhibition at 10 μM or pKi ≤ 6
[9] = Metabolic stability in rat liver microsomes; assay type: in vitro ADME; conditions: pH 7.4
Summary of the method: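 Rat liver microsomes (0.5 mg/mL protein) were used in 100 mM potassium phosphate, pH 7.4, at 37 °C, with NADPH at 1 mM final. Samples were taken at 0, 5, 15, 30 and 45 min and quenched 1:1 in cold acetonitrile containing labetalol and glyburide. Parent was measured by LC-MS/MS, and half-life and in vitro clearance were calculated. Two independent experiments in duplicate.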

[10] = Bidirectional MDCK-MDR1 permeability; assay type: in vitro ADME; conditions: dog; for Papp B→A at 90 min, 10 μM: MDCK-MDR1, pH 7.4, Papp (B-to-A), MDCK-MDR1 Transwell
Summary of the method: (§1)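 MDCK-mdr1 cells (passage 5) were grown on polycarbonate Transwell supports for 3 days and rinsed with warm HBSS. They were pre-incubated 30 min at 37 °C in HBSS with 10 mM HEPES and 0.25% BSA, pH 7.4, then TEER was measured. Test compound at 10 μM went to the apical donor (A-to-B) or basolateral donor (B-to-A) side, at 37 °C with light agitation. Receiver was sampled at 30, 60 and 90 min and analysed by LC-MS/MS. Papp came from dQ/dt, area 1.12 cm2 and initial donor concentration. Atenolol and propranolol were references.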

[11] = test system: MDCK-mdr1 cells; test: Bidirectional MDCK-MDR1 permeability; assay type: in vitro ADME; conditions: MDCK-MDR1 Transwell, 10 μM
Summary of the method: as §1

[12] = test system: P-glycoprotein (MDR1); test: Bidirectional MDCK-MDR1 permeability; assay type: in vitro ADME; conditions: dog, MDCK-MDR1, pH 7.4
Summary of the method: as §1

[13] = target: dopamine D3 (Homo sapiens, UniProt P35462); test: NIMH PDSP radioligand binding, D3
dopamine D3, sequence (P35462 whole entry): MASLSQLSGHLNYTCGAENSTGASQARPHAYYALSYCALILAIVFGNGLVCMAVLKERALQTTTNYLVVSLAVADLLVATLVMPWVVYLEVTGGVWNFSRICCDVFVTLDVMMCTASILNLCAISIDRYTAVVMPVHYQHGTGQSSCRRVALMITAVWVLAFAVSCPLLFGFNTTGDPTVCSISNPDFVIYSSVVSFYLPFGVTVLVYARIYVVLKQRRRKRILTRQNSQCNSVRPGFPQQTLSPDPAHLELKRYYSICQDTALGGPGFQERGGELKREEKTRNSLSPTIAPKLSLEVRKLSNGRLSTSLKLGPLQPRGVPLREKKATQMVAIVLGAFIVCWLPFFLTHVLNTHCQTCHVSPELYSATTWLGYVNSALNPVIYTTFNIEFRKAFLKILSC

[14] = test system: fentanyl-induced mechanical hypersensitivity in rats; test: Fentanyl; assay type: in vivo; conditions: i.p.
[15] = test system: locomotor activity in rats; test: Locomotor activity; assay type: in vivo; conditions: 17.8 mg/kg i.p., 60 min pretreatment, P > 0.05
[16] = Plasma protein binding; assay type: in vitro ADME; conditions: rat
Summary of the method: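 Equilibrium dialysis: test compound or controls at 1 μM in rat plasma, in triplicate, against buffer across a 12–14K MWCO cellulose membrane. Incubation ran 6 h at 37 °C with light agitation to equilibrium. Plasma and buffer were extracted with cold acetonitrile/methanol (1:1) and quantified by LC-MS/MS against standard curves. Acebutolol (low-bound) and warfarin (high-bound) served as controls.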

[17] = test system: LPA5; conditions: read-out: IC50, binding to [^3H]LPA; literature value ref 8; cited from earlier work

COc1cc2c(C(=O)N3CCCCC3)cn(-c3noc4ccc(C)cc34)c(=O)c2cc1OC [Compound 2, 6,7-Dimethoxy-2-(5-methylbenzo[d]isoxazol-3-yl)-4-(piperidine-1-carbonyl)isoquinolin-1(2H)-o-ne, reference compound]
effect on CFA-induced nociceptive hypersensitivity ([1]; 32 mg/kg): did not fully reverse the nociceptive hypersensitivity | duration of effect in CFA model [1]: ~ 2 h | IC50 [2]: 38 nM | antinociceptive effect in CCI model ([3]; 32 mg/kg): full antinociceptive effects

CCN1CCc2ccc(-n3cc(C(=O)N4CCC(F)CC4)c4cc(OC)c(OC)cc4c3=O)cc21 [Compound 3, 2-(1-Ethylindolin-6-yl)-4-(4-fluoropiperidine-1-carbonyl)-6,7-dimethoxyisoquinolin-1(2H)-one, reference compound]
IC50 [4]: 120 nM | fold less potent than 2 [5]: 2–3 fold

C#CC1CCN(C(=O)c2cn(-c3cccc(N(C)C)c3)c(=O)c3cc(OC)c(OC)cc23)CC1 [Compound 26, 2-(3-(Dimethylamino)phenyl)-4-(4-ethynylpiperidine-1-carbonyl)-6,7-dimethoxyisoquinolin-1(2-H)-one]
IC50 [6]: 890 ± 100 nM | fold less potent than 2 [6]: 4 – 10 fold | fold more potent than the unsubstituted piperidine 15 ([5]; calcium assay): ~ 2 fold

COc1cc2c(C(=O)N3CCCCC3)cn(-c3ccc4ccn(C)c4c3)c(=O)c2cc1OC [Compound 58, 6,7-Dimethoxy-2-(1-methyl-1H-indol-6-yl)-4-(piperidine-1-carbonyl)isoquinolin-1(2H)-one]
potency difference between cAMP and calcium mobilization assays [6]: 7.2 fold

COc1cc2c(C(=O)N3CCC(F)CC3)cn(-c3ccc4scc(C)c4c3)c(=O)c2cc1OC [Compound 65, 4-(4-Fluoropiperidine-1-carbonyl)-6,7-dimethoxy-2-(3-methylbenzo[b]thiophen-5-yl)isoquinolin-1(2H)-one]
effect on CFA-induced nociceptive hypersensitivity ([1]; 17.8 mg/kg): markedly alleviated nociceptive hypersensitivity | duration of effect in CFA model [1]: ~ 5 h | LPA1–LPA4 inhibition [7]: <50% | potency difference between cAMP and calcium mobilization assays [6]: 4.9 fold | fold less potent than 2 [5]: 1.5–2 fold | affinity for panel receptors [8]: no significant affinity for most of the receptors | CLint scaled at 0.75 h [9]: 48.4 mL/min/kg | Papp B→A at 90 min, 10 μM [10]: 31.1 ×10⁻⁶ cm/s | Papp (B-to-A) [11]: 30.4 10^−6 cm/s | efflux ratio at 90 min, 10 μM [12]: < 2.5

C#CC1CCN(C(=O)c2cn(-c3ccc4scc(C)c4c3)c(=O)c3cc(OC)c(OC)cc23)CC1 [Compound 66, 4-(4-Ethynylpiperidine-1-carbonyl)-6,7-dimethoxy-2-(3-methylbenzo[b]thiophen-5-yl)isoquinoli-n-1(2H)-one]
effect on CFA-induced nociceptive hypersensitivity ([1]; 17.8 mg/kg): markedly alleviated nociceptive hypersensitivity | duration of effect in CFA model [1]: ~ 5 h | LPA1–LPA4 inhibition [7]: <50% | fold less potent than 2 [6]: 1.7 fold | Ki [13]: 380 nM | fold more potent than the 4-fluoro analog 65 ([5]; calcium assay): 2 fold | dose achieving statistical significance in OIH model [14]: 5.6 mg/kg | effect on fentanyl-induced mechanical hypersensitivity (OIH) [14]: dose-dependently and significantly mitigated this mechanical hypersensitivity | effect on CCI-induced mechanical allodynia ([3]; 17.8 mg/kg): completely reversed this hypersensitivity condition | effect on locomotor activity [15]: did not have any measurable effect on the locomotor activity | affinity for panel receptors [8]: no significant affinity for most of the receptors | CLint scaled at 0.75 h [9]: 74.7 mL/min/kg | Papp A→B at 90 min, 10 μM ([10]; MDCK-MDR1, pH 7.4): 30.4 ×10⁻⁶ cm/s | Papp B→A at 90 min, 10 μM [10]: 38.7 ×10⁻⁶ cm/s | efflux ratio at 90 min, 10 μM [12]: < 2.5 | fraction unbound at 6 h, 1 μM [16]: 0.01

CCCCCCCCCCCCCCCCOC[C@@H](O)COP(=O)(O)O [hexadecyl LPA 16:0, reference compound]
potency difference between cAMP and calcium mobilization assays [6]: about 6 fold | IC50 [17]: 7.5 nM
